In PMC11815446 (Open Heart, 2025):
Where a name gives a salt, the structure may show the parent alone.

Key:
[1] = system: ADP-induced platelet aggregation; experiment: ADP-induced platelet aggregation in whole blood, impedance aggregometry; format: in vivo, human; conditions: for mean %inhibition of platelet aggregation: all subjects
[2] = Safety assessment, treatment emergent adverse events; format: in vivo, human; conditions: A n=40, B n=39
In short: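 Healthy Indian adults (18–45 y, BMI 18.50–29.90 kg/m²) were CYP2C19-genotyped at two laboratories as *1/*1 or *2/*2. Randomised two-period crossover: loading dose day 1, then once-daily maintenance doses days 2–6, with a washout of at least 14 days. The investigator recorded adverse events throughout the study, along with PT/PTT, vital signs, ECGs, haematology, blood chemistry, urinalysis and physical examinations.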

CYP2C19 = conditions: ref 8 9; cited from earlier work
[3] = two-step process in the liver; ref 8 9; cited from earlier work

**Q.** For COC(=O)[C@H](c1ccccc1Cl)N1CCc2sccc2C1 [Clopidogrel, Hydrogen sulfate;hydron;methyl (2S)-2-(2-chlorophenyl)-2-(6,7-dihydro-4H-thieno[3,2-c]pyridin-5-yl)acetate], which “mean %inhibition of platelet aggregation” value ([1]; 6 hours postdose (loading dose: AT-10 40 mg, clopidogrel 300 mg)) is on record?
**A.** The value was 18.53%.

**Q.** What about the “mean %inhibition of platelet aggregation” value ([1]; 6 hours postdose on day 6 (maintenance dose: AT-10 10 mg, clopidogrel 75 mg)) of the same compound?
**A.** The value was 51.19%.

**Q.** What about the “time at which inhibition of ADP-induced platelet aggregation reaches the peak” value ([1]; postdose) of the same compound?
**A.** Its value is “around 6 hours”.

**Q.** What about the “Treatment emergent adverse events: Anxiety” value [2] of the same compound?
**A.** The value was 00.0 (00.0) n (%) E.

**Q.** What about the “Treatment emergent adverse events: Cough” value [2] of the same compound?
**A.** The value was 00.0 (00.0) n (%) E.

**Q.** What about the “Treatment emergent adverse events: Psychiatric disorders” value [2] of the same compound?
**A.** The value was 00.0 (00.0) n (%) E.

**Q.** And the “Treatment emergent adverse events: Respiratory, thoracic and mediastinal disorders” value [2]?
**A.** Its value is 00.0 (00.0) n (%) E.

**Q.** What about the “contribution of CYP2C19 to the first metabolic step (Step 1)” value (CYP2C19) of the same compound?
**A.** Its value is 45%.

**Q.** What about the “share of the drug converted to the active metabolite H4” value [3] of the same compound?
**A.** Its value is 15%.
